From article PMC11500731 (RSC Advances, 2024)
Like-named read-outs stand apart in the source and are kept apart here.

Experiments:
MCF-7 = assay: Cytotoxicity assay; format: cell-based, human; settings: read-out: IC50 (50% inhibitory concentration), MCF-7
Procedure, shortened: (§1)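 HepG2 cells (DMEM) or MCF-7 cells (RPMI-1640), each with 10% FBS, at 37 °C and 5% CO2. Cells were trypsinised, counted by trypan blue and seeded at 2.5 × 10^3 cells/well overnight. Test compound at 100, 50, 25, 12.5, 6.25 and 0 μM in 1% FBS medium, quadruplicate, 48 h. Adherent cells stained with 0.02% crystal violet, washed with water, dye dissolved in 1% SDS, A595. IC50 by linear regression of concentration against inhibition rate.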

MDA-MB-231 = assay: Cytotoxicity assay; format: cell-based; settings: read-out: IC50 (50% inhibitory concentration), MDA-MB-231; human breast cancer, 48 hours, 1% FBS, mean ± SD
Procedure, shortened: (§2)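 Cells grown at 37 °C, 5% CO2 with 10% FBS (HepG2.2.15 in DMEM; MDA-MB-231 in DMEM/F12 1:1) and trypsinised and trypan blue-counted 24 h before. Seeded at 2.5 × 10^3 per well overnight, then exposed in quadruplicate to 100–6.25 μM plus 0 μM in 1% FBS medium for 48 h. Crystal violet stain, water wash, SDS solubilisation, A595. IC50 from linear regression of concentration against inhibition rate.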

HEPG2 = assay: Cytotoxicity assay; format: cell-based, human; settings: read-out: IC50 (50% inhibitory concentration), HEPG2
Procedure, shortened: as §1

HEPG2.2.15 = assay: Cytotoxicity assay; format: cell-based; settings: read-out: IC50 (50% inhibitory concentration), HEPG2.2.15; human hepatocellular carcinoma, HBV transformed, 48 hours, 1% FBS, mean ± SD
Procedure, shortened: as §2

SARS-CoV-2 3CL protease = SARS-CoV-2 3CL protease (Severe acute respiratory syndrome coronavirus 2, UniProt P0DTD1); assay: In vitro inhibitory activity assay of 3CL protease; format: biochemical; settings: read-out: inhibitory activity against 3CL protease
[1] = human breast cancer, 48 hours, 1% FBS, mean ± SD
[2] = human hepatocellular carcinoma, 48 hours, 1% FBS, mean ± SD

## 3-(((1-(2-Hydroxyethyl)-5-nitro-1H-benzo[d]imidazole-2-yl)methyl)thio)-2-(pyridin-3-ylmethyl)isoquinolin-1(2H)-one [9c]
MCF-7; [1]
  IC50: > 100 µM
MDA-MB-231
  IC50: > 100 µM
HEPG2; [2]
  IC50: > 100 µM
HEPG2.2.15
  IC50: > 100 µM

## 3-(((1H-Benzo[d]imidazole-2-yl)methyl)thio)-2-(pyridin-3-ylmethyl)isoquinolin-1(2H)-one [9a]
MCF-7; [1]
  IC50: > 100 µM
MDA-MB-231
  IC50: > 100 µM
HEPG2; [2]
  IC50: > 100 µM
HEPG2.2.15
  IC50: > 100 µM

## O=C(Cn1cnc2ccccc2c1=O)Nc1ccc(O)cc1[N+](=O)[O-] [4a, N-(4-Hydroxy-2-nitrophenyl)-2-(4-oxoquinazolin-3(4H)-yl)acetamide]
MCF-7; Homo sapiens, MCF7, 48 h
  IC50: > 100 µM
HEPG2; Homo sapiens, HepG2, 48 h
  IC50: > 100 µM
SARS-CoV-2 3CL protease
  inhibition at 50 µM: > 50%

## O=C(Cn1cnc2ccccc2c1=O)Nc1cc(Cl)ccc1O [4b, N-(5-Chloro-2-hydroxyphenyl)-2-(4-oxoquinazolin-3(4H)-yl)acetamide]
MCF-7; Homo sapiens, MCF7, 48 h
  IC50: > 100 µM
HEPG2; Homo sapiens, HepG2, 48 h
  IC50: > 100 µM

## COc1ccc(NC(=O)Cn2cnc3ccccc3c2=O)c([N+](=O)[O-])c1 [4c, N-(4-methoxy-2-nitrophenyl)-2-(4-oxoquinazolin-3(4H)-yl)acetamide]
MCF-7; Homo sapiens, MCF7, 48 h
  IC50: > 100 µM
HEPG2; Homo sapiens, HepG2, 48 h
  IC50: > 100 µM
SARS-CoV-2 3CL protease
  inhibition at 50 µM: > 50%

## Cc1ccc(NC(=O)Cn2cnc3ccccc3c2=O)c(O)c1 [4d, N-(2-Hydroxy-4-methylphenyl)-2-(4-oxoquinazolin-3(4H)-yl)acetamide]
MCF-7; Homo sapiens, MCF7, 48 h
  IC50: > 100 µM
HEPG2; Homo sapiens, HepG2, 48 h
  IC50: > 100 µM

## O=C(Cn1cnc2ccccc2c1=O)Nc1ccccc1O [4e, N-(2-Hydroxyphenyl)-2-(4-oxoquinazolin-3(4H)-yl)acetamide]
MCF-7; Homo sapiens, MCF7, 48 h
  IC50: > 100 µM
HEPG2; Homo sapiens, HepG2, 48 h
  IC50: 54.9 ± 15.2 µM

## O=C(Cn1cnc2ccccc2c1=O)Nc1ncccc1O [4f, N-(3-Hydroxypyridin-2-yl)-2-(4-oxoquinazolin-3(4H)-yl)acetamide]
MCF-7; Homo sapiens, MCF7, 48 h
  IC50: > 100 µM
HEPG2; Homo sapiens, HepG2, 48 h
  IC50: > 100 µM

## COc1ccc(NC(=O)Cn2cnc3ccccc3c2=O)c(N)c1 [4g, N-(2-Amino-4-methoxyphenyl)-2-(4-oxoquinazolin-3(4H)-yl)acetamide]
MCF-7; Homo sapiens, MCF7, 48 h
  IC50: > 100 µM
HEPG2; Homo sapiens, HepG2, 48 h
  IC50: > 100 µM

## O=C(Cn1cnc2ccccc2c1=O)NCc1cccnc1 [4h, 2-(4-Oxoquinazolin-3(4H)-yl)-N-(pyridin-3-ylmethyl)acetamide]
MCF-7; Homo sapiens, MCF7, 48 h
  IC50: 58.2 ± 8.04 µM
HEPG2; Homo sapiens, HepG2, 48 h
  IC50: 51.4 ± 10.2 µM

## O=C(Cn1cnc2ccccc2c1=O)Nc1nccs1 [4i, 2-(4-Oxoquinazolin-3(4H)-yl)-N-(thiazol-2-yl)acetamide]
MCF-7; Homo sapiens, MCF7, 48 h
  IC50: > 100 µM
HEPG2; Homo sapiens, HepG2, 48 h
  IC50: 47.7 ± 16.2 µM

## O=c1c2ccccc2nc(S)n1Cc1cccnc1 [compound 5, 2-Mercapto-3-(pyridin-3-ylmethyl)quinazolin-4(3H)-one]
MCF-7; Homo sapiens, MCF7, 48 h
  IC50: > 100 µM
HEPG2; Homo sapiens, HepG2, 48 h
  IC50: > 100 µM
